Exocytosis inh: blocks lytic granule exocytosis | 360,000 compounds, 0.66% hits | inhibition, % at 10 µM | AID 651702 | TALL-104 LAMP-1 surface exposure, flow cytometry; cells stimulated with thapsigargin and PMA;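 active means inhibition above about 55%, limit read from the data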
FGF22 binding: shifts melting point of recombinant human FGF22; AID 651658; recombinant FGF22 thermal shift, SYPRO orange fluorescence; percent of sucrose octasulfate shift, DMSO zero; 340,000 compounds, 1.5% hits; Q9HCT0; activity (Tm shift, normalised), % at 9.99 µM;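 active means mean Tm shift, scaled 0 neutral to 100 positive control, at about 1.3% or above, every replicate too, limit read from the data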
DAGLB inh: diacylglycerol lipase beta (human) inhibition. Q8NCG7. HEK293T DAGLB membrane lysate, EnzChek fluorogenic substrate. inhibition, % at 5.17 µM. 340,000 compounds, 0.059% hits. AID 504411; in the data active means inhibition above about 34%;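 further: 0% = enzyme with vehicle and 100% = wells lacking enzyme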
ABCB6 inh MLPCN: inhibitors of human ABC transporter ABCB6 | AID 602162 | fluorescence ratio to DMSO, % at 10 µM | 360,000 compounds, 0.19% hits | K562-ABCB6 porphyrin accumulation, flow cytometry, 1 h; hits give low values | Q9NP58;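 active means fluorescence ratio to DMSO below 75%, the collection mean minus 3 SD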;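 further: signal is porphyrin accumulated inside mitochondria; 100% equals median channel fluorescence of DMSO control wells; lower ratio means ABCB6 inhibition with less porphyrin fluorescence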
VLA-4 inh: inhibition in a human VLA-4 binding assay | VLA-4 expressing cells, ligand binding flow cytometry | inhibition, % (about 7 µM as worked out from the volumes in the protocol) | AID 2557 | P13612 | 330,000 compounds, 0.2% hits; in the data active means inhibition above about 50%
Target sequence (P13612 whole entry, looked up): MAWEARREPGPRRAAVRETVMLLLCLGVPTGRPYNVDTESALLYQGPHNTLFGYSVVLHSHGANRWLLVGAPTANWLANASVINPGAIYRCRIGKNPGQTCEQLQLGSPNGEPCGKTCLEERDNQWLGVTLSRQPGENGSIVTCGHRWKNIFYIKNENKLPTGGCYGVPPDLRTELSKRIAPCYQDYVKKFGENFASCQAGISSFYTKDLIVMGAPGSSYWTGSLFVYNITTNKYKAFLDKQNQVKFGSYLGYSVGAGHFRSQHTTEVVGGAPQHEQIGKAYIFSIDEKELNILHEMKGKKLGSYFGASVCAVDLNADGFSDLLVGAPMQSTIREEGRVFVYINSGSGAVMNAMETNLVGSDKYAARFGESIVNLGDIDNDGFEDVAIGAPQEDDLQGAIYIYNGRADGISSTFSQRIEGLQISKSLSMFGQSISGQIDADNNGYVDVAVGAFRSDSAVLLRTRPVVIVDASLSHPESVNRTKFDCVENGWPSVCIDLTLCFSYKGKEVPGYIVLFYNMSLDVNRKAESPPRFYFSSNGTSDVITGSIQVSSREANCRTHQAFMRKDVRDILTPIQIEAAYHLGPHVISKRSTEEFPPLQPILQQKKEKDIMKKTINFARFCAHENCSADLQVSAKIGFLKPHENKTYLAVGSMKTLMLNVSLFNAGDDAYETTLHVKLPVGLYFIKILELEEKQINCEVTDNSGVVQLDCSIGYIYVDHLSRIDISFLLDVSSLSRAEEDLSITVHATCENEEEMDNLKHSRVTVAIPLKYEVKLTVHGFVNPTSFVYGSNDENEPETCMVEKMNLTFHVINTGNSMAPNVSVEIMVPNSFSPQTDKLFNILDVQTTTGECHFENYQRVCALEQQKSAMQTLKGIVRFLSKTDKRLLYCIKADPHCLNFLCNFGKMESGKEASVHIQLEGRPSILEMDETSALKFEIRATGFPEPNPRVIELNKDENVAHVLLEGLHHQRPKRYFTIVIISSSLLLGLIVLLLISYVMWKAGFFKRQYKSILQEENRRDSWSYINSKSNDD
MT1-MMP act inh: blocks activation of human MT1-MMP | HT1080 RFP-PRO-GFP cells, GFP/RFP ratio fluorescence, overnight; percent of plate control window, DMSO zero | 360,000 compounds, 0.061% hits | GFP/RFP ratio change, % at 20 µM | P50281 | AID 651647;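 active means GFP/RFP ratio change of at least 30% with cell ATP level not reduced by more than half and red fluorescence within 50% of control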
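Assay system: HT1080 RFP-PRO-GFP cells. Benchmarks: DMSO vehicle wells and RFP-L50D-GFP reporter cell wells. Times: overnight cell settling, then overnight compound exposure, 37 °C, 5% CO2. Compound: 20 µM single dose, 1% DMSO. Read-out basis: GFP/RFP fluorescence ratio.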
VLA-4 mod pick: human VLA-4 allosteric modulation in cherry picked compounds. shares compounds with VLA-4 inh. U937 cells, HUTS-21 LIBS mAb binding, flow cytometry; LDV ligand present at threefold Kd. inhibition, % at 6.7 µM. 1,300 compounds, 2% hits; in the data active means inhibition above about 40%;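 further: 0% = ligand without compound and 100% = no ligand background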
* hit, by the source's call; . = no result shown; ! = a repeat was not active. Most compounds without a hit are left out; they make up all but 2% or so of the library.

SMILES	Exocytosis inh	FGF22 binding	DAGLB inh	ABCB6 inh MLPCN	VLA-4 inh	MT1-MMP act inh	VLA-4 mod pick
CC(=O)N1CCN(C(=O)c2ccc(OC3CCN(Cc4ccccn4)CC3)cc2)CC1	10	0	0	101	-2	-2	.
COCC(=O)N1C[C@H]2[C@@H](c3ccccc31)[C@@H](CO)N2C(=O)C1CCOCC1	.	-1	.	.	.	.	.
CCOC(=O)N1CCN(C(=O)CNC(=O)c2nn(-c3ccc(OC)cc3OC)c(=O)c3ccccc23)CC1	-4	0	2	101	1	-2	.
O=C(NC1CCCc2ccccc21)c1ccc(Br)cc1 (stereo not given)	-4	0	-2	99	15	-3	.
O=C1NC(=O)C2(CCc3ccccc32)N1 (stereo not given)	-3	.	2	94	6	3	.
O=C(c1ccc(C(F)(F)F)cc1)C1CCCN(C(=O)CN2C(=O)CSC2=O)C1 (stereo not given)	0	0	1	93	2	2	.
Cc1cc(O)c(Sc2ncn[nH]2)cc1NS(=O)(=O)c1ccc(Cl)cc1	-7	-1	5	103	3	8	.
Nc1ncnc2nc(SCCOc3ccc(Cl)cc3)[nH]c12	4	0	-1	77	44	2	-1
c1ccc(-c2noc(CCC3CCCC3)n2)cc1	-4	0	-2	94	-1	-5	.
O=C(c1cc(-c2ccncc2)nc2ccccc12)N1CCN(c2ccccc2O)CC1	5	.	3	93	0	-1	.
CC1CC2C3CCC4=CC(=O)C=CC4(C)[C@@]3(Cl)C(O)CC2(C)C1(O)C(=O)CO (stereo not given in full)	3	0	2	98	19	0	3
Cc1c(S(=O)(=O)N2CCC(C)CC2)c(=O)n(C)c(=O)n1C	-9	0	-3	92	50*	0	3
Cc1ccc(S(=O)(=O)N[C@H]2CC[C@H](CC(=O)N3CCc4ccccc4C3)O[C@@H]2CO)cc1	.	0	.	.	.	.	.
Cc1ccc2c(C)c(C(=O)Nc3c(C)n(C)n(-c4ccccc4)c3=O)oc2c1	-2	.	2	96	9	7	-10
Cc1cc(C)n(CC(O)CN2C(=O)NC(C)(C)C2=O)n1 (stereo not given)	-3	.	1	95	54*	-1	2
COCCNC(=S)N(CCc1c(C)[nH]c2ccc(F)cc12)Cc1cccs1	5	0	-4	96	16	-6	.
O=C(N[C@@H]1CC[C@H](CC(=O)N2CCN(c3ccccc3)CC2)O[C@H]1CO)c1ccncc1	.	0	.	.	.	.	.
Cc1ccc(-c2cnc3c(c2)C(=O)N([C@H](C)CO)C[C@@H](C)[C@@H](CN(C)CC2CCOCC2)O3)cc1	.	0	.	.	.	.	.
O=C(O)CCNC(=O)c1ccc(Br)o1	2	.	-2	92	10	1	.
CCOc1ncccc1C(=O)Nc1cccc(-c2nnc3n2CCCCC3)c1	-8	0	-2	95	68*	1	0
CCC(=O)N1C[C@@H](C)[C@@H](OC)CN(C)C(=O)c2ccc(NC(=O)NC(C)C)cc2OC[C@H]1C	.	0	.	.	.	.	.
Cc1cc(O)c(NC(=O)c2cc([N+](=O)[O-])ccc2Cl)cc1C	5	-1	4	98	51*	-9	-8
CCC(=O)Nc1ccc2c(c1)C(=O)N(C)C[C@H](OC)[C@@H](C)CN(Cc1ccccn1)[C@@H](C)CO2	.	0	.	.	.	.	.
COc1ccccc1OCC(O)CN1CCN(CC(=O)Nc2c(C)cccc2C)CC1 (stereo not given)	0	0	4	99	51*!	2	-51
CO[C@H]1CN(C)C(=O)c2cc(NC(=O)c3ccc4c(c3)OCO4)ccc2OC[C@H](C)N(CC2CC2)C[C@@H]1C	.	0	.	.	.	.	.
SMILES	Exocytosis inh	FGF22 binding	DAGLB inh	ABCB6 inh MLPCN	VLA-4 inh	MT1-MMP act inh	VLA-4 mod pick
CCNC(=O)C[C@H]1CC[C@H]2[C@H](COc3ccc(NC(=O)Cc4ccccc4)cc3C(=O)N2C)O1	.	0	.	.	.	.	.
Cc1ccc2oc(-c3ccccc3)nc2c1	-1	.	-6	101	94*	4	5
Cc1noc(C)c1S(=O)(=O)Nc1ccc2c(c1)C(=O)N([C@H](C)CO)C[C@@H](C)[C@H](CN(C)C(=O)Nc1ccc(F)cc1)OCCCC[C@H](C)O2	.	0	.	.	.	.	.
Cc1ccc(-c2n[nH]c(=S)n2C)cc1	-2	.	-2	108	.	6	.
COc1cc(CCCN2C(=O)C(=O)NC[C@@H]2c2ccccc2)cc(OC)c1OC	-2	0	-1	97	52*	1	5
Nc1cc(Cl)ccc1C(=O)OCC(=O)N1CCCC1	2	0	1	99	7	0	.
CC(=O)Nc1ccc(NC(=O)c2cc(S(=O)(=O)N3CCCCC3)ccc2N2CCOCC2)cc1	9	0	1	93	.	0	2
COc1ccccc1S(=O)(=O)N[C@H]1CC[C@H](CCn2cc(C3CCCCC3)nn2)O[C@H]1CO	.	0	.	.	.	.	.
Cc1ccc(CNC(=O)c2nn(C)c3c2CS(=O)(=O)c2ccccc2-3)cc1	-4	0	-1	94	-2	-1	.
CC(C)(C)c1ccc(CC(=O)N2CCC2(C)C(=O)NS(=O)(=O)c2cccc(OC(F)F)c2)cc1 (stereo not given)	19	0	.	97	.	0	.
CN(C)S(=O)(=O)c1ccc(N2CCCC2)c(C(=O)Nc2ccccc2N2CCOCC2)c1	7	.	-1	99	.	4	.
Cc1c(NC(=O)Nc2ccc(Cl)c(Cl)c2)c(=O)n(-c2ccccc2)n1C	-1	.	0	105	65*	-4	8
COc1ccc(N(CC(=O)N2CCc3ccccc32)S(=O)(=O)c2c(C)nn(C)c2C)cc1	3	0	2	102	16	-4	-1
Cc1ccc(/C=C2\SC(=S)N(Cc3ccccc3)C2=O)o1	1	.	3	118	6	-5	.
CN1c2ccc(Br)cc2[C@@H]2[C@@H](CCN2C(=O)Nc2ccc(F)cc2)[C@H]1CO	.	0	.	.	.	.	.
CCCCNC(=O)CSc1nc2c(sc(=S)n2-c2cc(Cl)ccc2OC)c(=O)[nH]1	2	1.4*	3	96	-10	1	.
CCCOc1ccc(N2C(=O)CC(N3CCC(C(=O)OCC)CC3)C2=O)cc1 (stereo not given)	0	.	4	101	4	2	-7
COc1ccc(NC(=O)N(C)C[C@@H]2Oc3c(NS(=O)(=O)c4ccc(C)cc4)cccc3C(=O)N([C@@H](C)CO)C[C@H]2C)cc1	.	0	.	.	.	.	.
COc1ccccc1-n1cnnc1SCc1csc(-c2ccccc2)n1	0	.	1	88	95*	1	-8

High-throughput results deposited in PubChem by several laboratories.
